What follows are compounds tested against Growth hormone secretagogue receptor type 1 (Homo sapiens, UniProt Q92847) (assay: Inhibition of ghrelin binding to Growth hormone secretagogue receptor expressed in BHK cells).
Format: cell-based
How it was run: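 Competition binding against ¹²⁵I-ghrelin at the human GHS receptor expressed in BHK cells. Values are displacement of the radiolabelled ghrelin tracer by the test compounds.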

Growth hormone secretagogue receptor type 1, sequence (Q92847 whole entry): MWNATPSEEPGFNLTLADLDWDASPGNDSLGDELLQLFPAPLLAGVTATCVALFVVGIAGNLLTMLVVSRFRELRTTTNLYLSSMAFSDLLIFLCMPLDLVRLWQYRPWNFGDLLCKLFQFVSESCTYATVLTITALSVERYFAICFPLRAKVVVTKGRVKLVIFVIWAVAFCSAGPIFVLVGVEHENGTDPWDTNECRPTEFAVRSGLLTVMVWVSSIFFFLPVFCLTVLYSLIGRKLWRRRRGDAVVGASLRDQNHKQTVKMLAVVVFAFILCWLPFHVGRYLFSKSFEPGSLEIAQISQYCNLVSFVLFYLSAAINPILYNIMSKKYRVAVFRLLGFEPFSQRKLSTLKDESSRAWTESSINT

Row | Compound | IC50 [µM]
1 | O=C1[C@H](CCc2ccccc2)N(Cc2cc(-c3ccccc3-c3nn[nH]n3)cs2)C(=O)N1CCCN1CCCCC1 | 1.3
2 | CN(C)CCCN1C(=O)[C@H](CCc2ccccc2)N(Cc2ccc(-c3ccccc3-c3nn[nH]n3)cc2)C1=O | 4
3 | CN(C)c1ccc(N2C(=O)[C@H](CCc3ccccc3)N(Cc3ccc(-c4ccccc4-c4nn[nH]n4)cc3)C2=S)cc1 | > 100
4 | CN(C)CCCN1C(=O)[C@H](Cc2ccccc2)N(Cc2ccc(-c3ccccc3-c3nn[nH]n3)cc2)C1=S | 35
5 | O=C1[C@H](CCc2ccccc2)N(Cc2ccc(-c3ccccc3-c3nn[nH]n3)s2)C(=O)N1CCCN1CCCCC1 | 15
6 | O=C1[C@H](CCc2ccccc2)N(Cc2ccc(-c3ccccc3-c3nn[nH]n3)cc2F)C(=O)N1CCCN1CCCCC1 | 1.6
7 | O=C1[C@H](Cc2c[nH]c3ccccc23)N(Cc2ccc(-c3ccccc3-c3nn[nH]n3)cc2)C(=O)N1C1CCNCC1 | 50
8 | O=C1[C@H](CCc2ccccc2)N(Cc2ccc(-c3ccccc3-c3nn[nH]n3)cc2)C(=S)N1CCCN1CCOCC1 | 45
9 | CN(C)CCCN1C(=O)[C@H](CCc2ccccc2)N(Cc2ccc(-c3ccccc3-c3nn[nH]n3)cc2)C1=S | 8.2
10 | NCCCN1C(=O)[C@H](CCc2ccccc2)N(Cc2ccc(-c3ccccc3-c3nn[nH]n3)cc2)C1=O | > 100
11 | CN(C)CCCN1C(=O)[C@H](c2ccccc2)N(Cc2ccc(-c3ccccc3-c3nn[nH]n3)cc2)C1=S | 35
12 | O=C1[C@H](CCc2ccccc2)N(Cc2ccc(-c3ccccc3-c3nn[nH]n3)cc2)C(=O)N1CCCN1CCCCC1 | 0.6
13 | CN(C)C(=O)CCN1C(=O)[C@H](CCc2ccccc2)N(Cc2ccc(-c3ccccc3-c3nn[nH]n3)cc2)C1=O | > 100
14 | O=C1[C@H](CCc2ccccc2)N(Cc2ccc(-c3ccccc3-c3nn[nH]n3)cc2)C(=O)N1CCCN1CCCC1 | 1.1
